Among the data in ChEMBL document CHEMBL4007486, “Prospective Evaluation of Free Energy Calculations for the Prioritization of Cathepsin L Inhibitors” (J Med Chem, 2017) are logD and Ki values, retold here.

The structures appear in SMILES notation.

Data set [1] is described as follows: Lipophilicity, logD of the compound. In kind it is physicochemical. The following applies: octanol/water.
For data set [2], the target named is T1, Procathepsin L (Homo sapiens, UniProt P07711). The data set can be described thus: Inhibition of human Cathepsin L by fluorescence assay based Cheng-Prusoff equation analysis. The gist of the method:
(§1)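 Fluorescence-based enzymatic assay against human cathepsin L, run as previously described. IC50 was measured, and Ki was then calculated from it with the Cheng-Prusoff equation.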

The target in data set [3] is T1, Procathepsin L. Nature of the data set: Inhibition of human Cathepsin L. A digest of the protocol:
as §1

T1 sequence (P07711 whole entry): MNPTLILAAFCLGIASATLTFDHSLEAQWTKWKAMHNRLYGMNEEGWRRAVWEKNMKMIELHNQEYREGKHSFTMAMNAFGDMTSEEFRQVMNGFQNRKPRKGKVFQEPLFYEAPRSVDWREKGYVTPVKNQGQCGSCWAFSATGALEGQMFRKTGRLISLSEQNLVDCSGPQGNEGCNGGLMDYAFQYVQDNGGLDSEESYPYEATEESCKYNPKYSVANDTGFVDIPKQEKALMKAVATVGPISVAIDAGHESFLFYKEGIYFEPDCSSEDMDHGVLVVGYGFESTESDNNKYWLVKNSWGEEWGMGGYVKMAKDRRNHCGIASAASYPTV

The logD is lipophilicity at a set pH, counting ionised and neutral species. For orientation: Ki means the equilibrium dissociation constant of an inhibitor or competing ligand from its target. Read a low Ki as tighter binding. Turning to `Cc1cc(OCCN(Cc2ccc3c(c2)OCO3)c2nc(C#N)ncc2F)cc(C)c1Cl`, the logD in data set [1] is 2.32. In data set [2], the Ki was 1430 nM.
The compound `N#Cc1ncc(F)c(N(CCOc2ccccc2)Cc2ccc3c(c2)OCO3)n1` came in with a Ki in data set [2] of 77 nM.
Compound `N#Cc1ncc(F)c(N(Cc2ccc3c(c2)OCO3)c2ccccc2)n1` displayed a logD in data set [1] of 3.44. Besides, the affinity in data set [2] corresponds to a Ki of 1800 nM.
Consider `N#Cc1ncc(F)c(N(CCC2CCOCC2)Cc2ccc3c(c2)OCO3)n1`, for which, in data set [1], the logD is 3.46. This compound also displayed a Ki in data set [2] of 2790 nM.
Regarding `CC(C)=CCN(Cc1ccc2c(c1)OCO2)c1nc(C#N)ncc1F`, affinity in data set [2] was put at a Ki of 1010 nM.
Same read-out and setting: the figure for `N#Cc1ncc(F)c(N(Cc2ccc3c(c2)OCO3)c2cccc(OCc3ccccc3)c2)n1` is above 5100 nM.
The same measure, in the same setting: the figure for `N#Cc1ncc(F)c(N(Cc2ccc3c(c2)OCO3)c2ccc(OCC3CC3)cc2)n1` is above 5100 nM.
Regarding `N#Cc1ncc(F)c(N(CCC(F)(F)F)Cc2ccc3c(c2)OCO3)n1`, the logD in data set [1] was 3.16. Besides, the Ki in data set [2] was determined as 25 nM.
On to `N#Cc1ncc(F)c(N(Cc2ccc3c(c2)OCO3)CC2CC2)n1`, for which the logD in data set [1] turned out to be 3.02. In data set [2], this compound registered a Ki of 77 nM.
On to `N#Cc1ncc(F)c(N(CCc2ccccn2)Cc2ccc3c(c2)OCO3)n1`, for which, in data set [1], the logD was determined as 3.39. Also, in data set [2], the Ki was found to be 3860 nM.
For `Cc1nc2n(c(=O)c1CCN(Cc1ccc3c(c1)OCO3)c1nc(C#N)ncc1F)CCCC2`, in data set [1], the logD was 2.96. The same compound registered a Ki in data set [2] of 1750 nM.
In data set [2], `N#Cc1ncc(F)c(N(Cc2ccc3c(c2)OCO3)c2ccc(OCC(F)(F)F)cc2)n1` returned a Ki above 5100 nM.
In the case of `N#Cc1cccc(CCN(Cc2ccc3c(c2)OCO3)c2nc(C#N)ncc2F)c1`, in data set [1], the logD worked out at 2.12. Besides, affinity in data set [2] was put at a Ki of 304 nM.
`Cc1nsc(N2CCC(N(Cc3ccc4c(c3)OCO4)c3nc(C#N)ncc3F)CC2)n1` displayed a logD in data set [1] of 3.49. In data set [2], the affinity, expressed as Ki, was 411 nM.
For `N#Cc1ncc(F)c(N(CCc2ccccc2)Cc2ccc3c(c2)OCO3)n1`, in data set [2], the Ki is 217 nM.
The same measure, in the same setting: to `N#Cc1ncc(F)c(N(CCCc2ccc(Cl)cc2)Cc2ccc3c(c2)OCO3)n1` belongs 27 nM.
`N#Cc1nc(N2CCOCC2)nc(N(Cc2ccc(Cl)cc2)C2CCCCC2)n1` returned a Ki in data set [3] of 13 nM.
In data set [1], `N#Cc1ncc(F)c(N(Cc2ccc3c(c2)OCO3)c2ccc(F)cc2)n1` came in with a logD of 3.49. Also, in data set [2], the Ki worked out at 952 nM.
As for `N#Cc1ncc(F)c(N(Cc2ccc3c(c2)OCO3)CC2CCCC2)n1`, the Ki in data set [2] came out at 12 nM.
As to `N#Cc1ncc(F)c(N(Cc2ccc3c(c2)OCO3)C2CCSCC2)n1`, the logD in data set [1] was found to be 3.61. Further, the affinity in data set [2] corresponds to a Ki of 515 nM.
Consider `N#Cc1ncc(F)c(N(Cc2ccc3c(c2)OCO3)[C@H]2CC[C@@H](C(F)(F)F)CC2)n1`, for which the affinity in data set [2], expressed as Ki, was 3500 nM.
On to `N#Cc1ncc(F)c(N(CCc2ccc(F)cc2)Cc2ccc3c(c2)OCO3)n1`, for which the inhibition constant Ki in data set [2] was 279 nM.
Regarding `CC(C)[C@H]1CC[C@@H](N(Cc2ccc3c(c2)OCO3)c2nc(C#N)ncc2F)CC1`, the logD in data set [1] came out at 2.74. Besides, the Ki in data set [2] stood at 3020 nM.
In data set [2], `COc1cccc(CCCN(Cc2ccc3c(c2)OCO3)c2nc(C#N)ncc2F)c1` displayed a Ki of 30 nM.
On the same count and under the same terms, to `N#Cc1ncc(F)c(N(CCc2ccsc2)Cc2ccc3c(c2)OCO3)n1` belongs 671 nM.
As for `N#Cc1ncc(F)c(N(Cc2ccc3c(c2)OCO3)C2CCCCC2)n1`, the affinity in data set [3] corresponds to a Ki of 200 nM.
As to `CNCCc1cccc(N(Cc2ccc3c(c2)OCO3)c2nc(C#N)ncc2F)c1`, in data set [2], the Ki was above 5100 nM.
Compound `CC1(N(Cc2ccc3c(c2)OCO3)c2nc(C#N)ncc2F)CC1` displayed a logD in data set [1] of 3.38. The Ki in data set [2] was above 5100 nM.
On to `N#Cc1ncc(F)c(N(CCCc2noc(-c3ccccc3)n2)Cc2ccc3c(c2)OCO3)n1`, for which the Ki in data set [2] was determined as 91 nM.
Consider `N#Cc1ncc(F)c(N(Cc2ccccc2)Cc2ccc3c(c2)OCO3)n1`, for which, in data set [2], the Ki was above 5100 nM.
On the same count and under the same terms, the figure for `N#Cc1ncc(F)c(N(Cc2ccc3c(c2)OCO3)[C@H]2CC[C@H](C(F)(F)F)CC2)n1` is above 5100 nM; for `N#Cc1ncc(F)c(N(Cc2ccc(Cl)cc2)Cc2ccc3c(c2)OCO3)n1` it is above 5100 nM.
Turning to `N#Cc1ncc(F)c(N(CCc2cccc(Br)c2)Cc2ccc3c(c2)OCO3)n1`, the affinity in data set [2], expressed as Ki, was 358 nM.
The compound `N#Cc1ncc(F)c(N(CCOc2ccc(Cl)cc2)Cc2ccc3c(c2)OCO3)n1` returned a Ki in data set [2] of 167 nM.
Same read-out and setting: to `CSc1cccc(N(Cc2ccc3c(c2)OCO3)c2nc(C#N)ncc2F)c1` belongs 5100 nM; to `N#Cc1ncc(F)c(N(Cc2ccc3c(c2)OCO3)c2ccc(Oc3cccnc3)cc2)n1`, 1020 nM.
The compound `N#Cc1ncc(F)c(N(CCc2ccncc2)Cc2ccc3c(c2)OCO3)n1` registered a logD in data set [1] of 3.15. The compound also gave an inhibitory constant (Ki) in data set [2] of 505 nM.
For `N#Cc1ncc(F)c(N(CCOc2ccc3ccccc3c2)Cc2ccc3c(c2)OCO3)n1`, in data set [2], the affinity, expressed as Ki, was 123 nM.
